Hits are enriched below; roughly 2.4% of the tested compounds scored in any of these assays.
DNMT1 inh = DNMT1 (human) enzyme inhibition | P26358 | DNMT1 molecular beacon, Hinp1I cleavage, fluorescence | inhibition (reported as % activation of signal), % at 10 µM | 0.83% of 360,000 active | AID 588458; in the data active = inhibition above about 50%
Scp-1 inhibitor = blocks human Scp-1 phosphatase activity; Recombinant Scp1, phosphopeptide, malachite green phosphate absorbance; 0.88% of 340,000 active; Q9GZU7; AID 493091; inhibition, % at 20 µM;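 active = inhibition above about 50% at 20 µM, limit read from the data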
Target sequence (Q9GZU7 76-261 limits assumed): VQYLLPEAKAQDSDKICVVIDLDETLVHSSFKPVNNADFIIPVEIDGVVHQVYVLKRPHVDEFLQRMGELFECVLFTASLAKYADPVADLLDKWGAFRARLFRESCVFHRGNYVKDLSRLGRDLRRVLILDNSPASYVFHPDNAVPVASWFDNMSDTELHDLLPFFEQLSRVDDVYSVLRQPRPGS
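Incubation: 45 min enzyme reaction at room temperature / System: truncated SCP-1 phosphatase (76-261aa) / Reagent: Phospho 17-mer peptide substrate / Buffer or medium: Acidic Tris acetate buffer with magnesium and detergent / Signal: absorbance at 630 nm / Doses: one concentration, 20 µM, with 1.0% DMSO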
NadD block = inhibitors of Staphylococcus aureus NadD. purified NadD enzyme, colorimetric absorbance read-out. inhibition, % at 20 µM. 0.78% of 360,000 active. AID 602399; in the data active = inhibition above about 26%
SUMO1 PPI mod = alters human SUMO1 binding to SIM partners; SUMO1 binding to a labelled peptide, TR-FRET, 1 h; AID 602429; inhibition, % at 20 µM; P63165; 0.33% of 360,000 active; in the data active = inhibition above about 37%
Target sequence (P63165 whole entry, looked up): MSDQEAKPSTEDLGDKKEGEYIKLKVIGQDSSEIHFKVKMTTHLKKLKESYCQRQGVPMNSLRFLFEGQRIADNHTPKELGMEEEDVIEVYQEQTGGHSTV
STEP inh = blocks human striatal-enriched tyrosine phosphatase | recombinant STEP, OMFP fluorogenic substrate, fluorescence | inhibition, % at 20 µM | 0.25% of 360,000 active | AID 588621;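 active = inhibition at 20 µM, scaled per plate between control wells, above about 37%, limit read from the data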
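System: STEP phosphatase, cell-free reaction; Buffer or medium: Bis-Tris pH 6.0 buffer with DTT, detergent; Incubation: 20 min at room temperature, dark; Measured by: fluorescence, 480/540 nm.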
LMPTP inh = LMPTP (human) inhibition. 0.22% of 360,000 active. inhibition, % at 20 µM. P24666. recombinant LMPTP-A, OMFP fluorogenic substrate, fluorescence intensity;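 active = compounds that cut the enzyme signal by at least half of the control window in the single-dose screen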
Target sequence (P24666 whole entry, looked up): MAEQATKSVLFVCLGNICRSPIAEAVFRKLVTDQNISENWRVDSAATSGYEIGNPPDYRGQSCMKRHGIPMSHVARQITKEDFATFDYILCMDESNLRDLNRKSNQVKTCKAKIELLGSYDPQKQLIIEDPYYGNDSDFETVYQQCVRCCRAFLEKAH
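Test system: LMPTP-A phosphatase enzyme. Amount: LMPTP-A at 0.625 nM final in the reaction. Reagent: OMFP substrate, 400 µM final. Times: 50 min at room temperature. Signal: endpoint fluorescence intensity from OMFP dephosphorylation. Read-out basis: % inhibition. Benchmarks: no-enzyme and uninhibited controls.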
Numbers stand for hits; n = inactive; x = no result given.

SMILES	DNMT1 inh	Scp-1 inhibitor	NadD block	SUMO1 PPI mod	STEP inh	LMPTP inh
COc1ccccc1NC(=O)c1cc2cc(Br)ccc2cc1O	n	n	30	n	n	n
COc1ccc2c(c1OC)C(=O)OC2C1c2c(cc3c(c2OC)OCO3)CCN1C (stereo not given)	n	n	n	n	n	n
Cc1c(SCCO)c(=O)[nH]c2cc3c(cc12)OCO3	n	n	n	n	n	n
O=C(c1cccs1)N(c1ccc(Br)cc1)C1C=CS(=O)(=O)C1 (stereo not given)	n	n	n	n	n	n
CC1CCN(C(=O)c2[nH]cnc2C(=O)N[C@@H](C)c2ccccc2)CC1	n	n	n	n	n	n
COC(=O)/C=C1\SC(=NC(=O)c2ccc(-c3ccccc3)cc2)NC1=O	n	n	31	n	n	n
Cc1onc(-c2ccccc2)c1C(=O)Nc1nnc(-c2ccncc2)s1	n	n	n	n	n	n
Nc1[nH]n2c(=O)cc(-c3ccccc3)nc2c1N=Nc1ccc(S(N)(=O)=O)cc1	n	n	n	n	n	n
CCOc1ccc(S(=O)(=O)N2CCCC(C(=O)NCc3cccnc3)C2)cc1 (stereo not given)	n	n	n	n	n	n
CCOc1ccccc1CNC(=O)C1CCCN(c2nnc(C)c3c(C)n(-c4ccccc4)nc23)C1 (stereo not given)	n	n	n	47	n	n
CC1CCN(C(=O)CSc2nnc(-c3ccccc3F)o2)CC1	n	n	n	54	n	n
O=C(O)c1csc(N/N=C/c2ccc(Br)cc2)n1	n	n	n	n	n	59
CCOC(=O)C1(CCOc2ccccc2)CCN(CC(O)CO)CC1 (stereo not given)	n	n	n	n	n	n
O=C(CCS(=O)(=O)c1ccc(F)cc1)Nc1nc(-c2ccncc2)cs1	n	n	n	n	57	n
Nc1c2ccccc2nc2ccccc12	76	n	n	n	n	n
O=[N+]([O-])c1cc(CN2CCCC2)c2cccnc2c1O	n	n	74.4	n	n	73.8
Cc1ccc(S(=O)(=O)N2[C@H](CC(=O)c3cccs3)OC[C@@H]2C)cc1	x	x	x	n	x	n
Cc1cc(/C=C2\C(=N)N3C(SCc4ccccc4)=NSC3=NC2=O)c(C)n1Cc1ccccc1	n	n	31	n	n	n
O=C(CN(c1cc(Cl)ccc1Cl)S(=O)(=O)c1ccccc1)N1CCOCC1	n	n	n	n	n	n
CCOc1cc(/C=N/Nc2ccc(S(=O)(=O)Nc3ccccc3C(=O)O)cc2[N+](=O)[O-])cc(Cl)c1O	n	x	n	66	n	n
Cc1noc(C)c1COc1ccc(C(=O)OCC(=O)Nc2c(C)n(C)n(-c3ccccc3)c2=O)cc1	n	n	n	n	n	n
N#C/C(=C\c1ccc(O)c(O)c1)C(=O)Nc1cccc2ncccc12	n	n	86.2	n	n	65.8
CCn1c(C)[n+](CC(O)COCC2CC=CCC2)c2ccccc21 (stereo not given)	n	86	n	n	n	n
O=C(NCCN1CCCC1=O)C1CCC(=O)N(CCc2cccc(F)c2)C1 (stereo not given)	n	n	n	44.1	n	n
Cc1ccc(-c2cc3c(N=O)c4ccccc4c-3n[nH]2)cc1	75	n	n	n	n	n
SMILES	DNMT1 inh	Scp-1 inhibitor	NadD block	SUMO1 PPI mod	STEP inh	LMPTP inh
Cc1nc(/N=C(\N)NC(=O)c2ccccc2)nc2ccccc12	n	n	n	n	n	n
Cn1cnnc1SCC(=O)Nc1ncc([N+](=O)[O-])s1	84	75	n	n	n	n
CCOc1cc(/C=C(/C#N)C(=O)Nc2ccc(OC)cc2)ccc1OCc1ccc(C(=O)O)cc1	n	n	n	n	n	80
Cc1ccc(NC(=O)N(CCCN2CCOCC2)Cc2cc3cc4c(cc3[nH]c2=O)OCO4)cc1	n	n	n	n	n	n
COCC(=O)Nc1ccc([N+](=O)[O-])cc1OC	n	n	n	n	n	n
O=C(NCCCN1CCOCC1)c1sc2cc([N+](=O)[O-])ccc2c1Cl	n	n	n	n	93	n
CC(=O)Nc1cc(-c2ccccc2N(C)C)cn2c(-c3cccc(C(F)(F)F)c3)cnc12	61	x	n	n	n	n
Cc1ccc(C(=O)OCN2C(=O)c3ccccc3C2=O)c(O)c1	n	n	n	n	n	n
COc1cccc(C=O)c1OCCN1C(=O)c2ccccc2C1=O	n	n	n	n	n	n
CS(=O)(=O)c1ccc(C(=O)Nc2ccc(N3CCCC3)cc2)c(Cl)c1	n	n	n	n	n	n
COc1ccc(CNc2nc(-c3cccnc3)nn2C(=O)C(C)C)cc1	n	n	n	n	n	n
O=C(NCCNC(=O)c1ccc(-c2cc(Cl)ccc2Cl)o1)c1cnccn1	n	x	n	n	n	n
COc1cc(N=c2ssnc2Cl)cc(OC)c1OC	n	n	n	n	n	57
N=c1c(C(=O)NCc2ccco2)cc2c(=O)n3ccccc3nc2n1CCc1ccccc1	n	n	n	n	n	55
CCOC(=O)C1=C(C)N=c2s/c(=C\c3ccc(OCC(=O)O)cc3)c(=O)n2C1c1ccccc1OC (stereo not given)	n	n	n	n	n	n
COc1cc(C(=O)Nc2cc(C)ccn2)ccc1OCC(=O)N1CCOCC1	n	n	n	n	n	n
COc1ccc(CCn2c(=N)c(C(=O)NCc3ccco3)cc3c(=O)n4ccccc4nc32)cc1OC	n	n	n	51	n	n
O=c1cc2c(=O)oc3cc(O)c(O)oc3c2c(O)c1O	n	85	n	n	96	61
COc1cc(/C=N/NC(=O)Cc2nnc(NC(=O)c3ccccc3)s2)ccc1O	n	n	n	n	n	n
CCN(CC)c1ccc(/C=N/NC(=O)Cc2nnc(NC(=O)Nc3ccccc3)s2)cc1	50.2	n	47.9	n	n	n
Cc1n[nH]c(=S)n(NC(=O)CC(=O)Nn2c(=S)[nH]nc(C)c2=O)c1=O	n	n	n	n	n	n
COC(=O)c1c(O)cc(C(C)(C)C)n(-c2ccccc2)c1=O	n	n	n	n	n	n
O=C(CN1CCN(c2ccccc2)CC1)NC(=O)NCc1ccco1	n	n	n	n	n	n
CCC[n+]1c2ccccc2cc2ccccc21	n	55	n	n	n	n
O=C(Nc1ccccn1)C1(c2ccccc2)CCCC1	n	n	n	n	n	n
CCOc1ccc(NC2=CC(=O)C(=O)c3ccccc32)cc1	n	56.7	n	n	n	n
CCCOc1ccc(/C=C2/C(=O)ON=C2C)cc1OCC	n	n	n	n	n	n
CC[n+]1ccccc1/C=C1\Sc2ccc(C)cc2N1C	n	79	n	n	n	n

Source: PubChem BioAssay (Sanford-Burnham Center for Chemical Genomics)
